{
  "source": "paper PMC3020727",
  "about": "(The Journal of Biological Chemistry, 2010)",
  "key": {"RbAp48 [1]": {"system": "RbAp48", "experiment": "Binding of MBD3 N-terminal peptide to RbAp48", "details": "data not shown"}, "RbAp48 [2]": {"system": "RbAp48", "details": "RbAp48 expressed in a reticulocyte lysate; cited from earlier work"}, "[3]": {"system": "RbAp48 mutants (E126A/E179A; E231A/D248A/N277A/E319A)", "experiment": "Pulldown of in vitro translated 35S-labeled mutant RbAp48 by biotinylated FOG-1-", "format": "binding", "how_it_was_run": "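³⁵S-labeled RbAp48 mutants made by coupled in vitro transcription/translation in rabbit reticulocyte lysate. About 10 μg biotinylated FOG-1-(1–15) on high-capacity streptavidin beads, in Tris pH 7.4, 300 mm NaCl, 0.5% IGEPAL and EDTA-free protease inhibitor. Lysate (15 μl, plus 45 μl ³⁵S-MTA-1 where stated) with 250 μl beads, 1 h, 4 °C. Bare-bead control; 10% input. Five washes; SDS-PAGE and autoradiography.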"}},
  "data": [
    {"substance": "MERKRWECPALPQGW [N-terminal peptide derived from MBD3]", "values": [
      {"measurement": "binding to RbAp48", "setting": "RbAp48 [1]", "value": "does not bind measurably"}
    ]},
    {"substance": "FOG-1-(1–15): chemically synthesized peptide, the 15 N-terminal amino acids of FOG-1", "values": [
      {"measurement": "interaction with RbAp48 in GST pulldown assays", "setting": "RbAp48 [2]", "value": "can interact"},
      {"measurement": "pulldown of E126A/E179A mutant RbAp48 in the presence of MTA-1", "setting": "[3]; 45 μl lysate with 35S-labeled MTA-1 added, Fig. 5B lane 10", "value": "could be recruited"}
    ]},
    {"substance": "biotinylated FOG-1-(1–15): FOG-1-(1–15) peptide bearing an N-terminal biotin tag, immobilized on streptavidin", "values": [
      {"measurement": "pulldown of quadruple-point mutant RbAp48 (Glu-231, Asp-248, Asn-277, Glu-319)", "setting": "[3]; biotinylated peptide on streptavidin beads, Fig. 5A", "value": "disrupts binding"}
    ]}
  ]
}
